Assay results reported in the M2OR odorant receptor database.

Key:
Settings in all cases: stereoisomer not certain
[1] = biological target: T1, OR10A3 (Homo sapiens) (UniProt P58181)
T1 sequence (whole entry): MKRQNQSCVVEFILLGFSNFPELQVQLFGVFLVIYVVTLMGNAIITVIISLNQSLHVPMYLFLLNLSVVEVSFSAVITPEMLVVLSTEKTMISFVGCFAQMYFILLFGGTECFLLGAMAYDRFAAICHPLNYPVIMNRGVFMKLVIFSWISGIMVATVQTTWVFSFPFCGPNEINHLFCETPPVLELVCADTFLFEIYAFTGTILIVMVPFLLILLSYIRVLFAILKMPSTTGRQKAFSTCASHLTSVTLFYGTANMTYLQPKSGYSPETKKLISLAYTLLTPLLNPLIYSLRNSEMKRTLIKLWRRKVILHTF
Summary of the method: (§1)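 Transient luciferase assays in mammalian cell lines were common, though methods varied by source. The values come from published papers and their supplementary material, with extra details from the original authors when needed. Responsive refers to a measured signal the original authors judged statistically different from baseline, and non-responsive (inactive) to the remainder.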

[2] = biological target: T2, OR10A4 (Homo sapiens) (UniProt Q9H209)
T2 sequence (whole entry): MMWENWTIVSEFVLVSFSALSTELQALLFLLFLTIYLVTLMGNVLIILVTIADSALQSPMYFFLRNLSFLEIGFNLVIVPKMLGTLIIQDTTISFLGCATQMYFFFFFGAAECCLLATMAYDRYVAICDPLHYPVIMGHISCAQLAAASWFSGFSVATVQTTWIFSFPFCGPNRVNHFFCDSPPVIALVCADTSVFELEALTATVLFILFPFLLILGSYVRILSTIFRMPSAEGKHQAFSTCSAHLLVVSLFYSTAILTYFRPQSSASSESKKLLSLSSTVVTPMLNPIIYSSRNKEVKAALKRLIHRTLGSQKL
Summary of the method: as §1

[3] = biological target: T3, OR10A5 (Homo sapiens) (UniProt Q9H207)
T3 sequence (whole entry): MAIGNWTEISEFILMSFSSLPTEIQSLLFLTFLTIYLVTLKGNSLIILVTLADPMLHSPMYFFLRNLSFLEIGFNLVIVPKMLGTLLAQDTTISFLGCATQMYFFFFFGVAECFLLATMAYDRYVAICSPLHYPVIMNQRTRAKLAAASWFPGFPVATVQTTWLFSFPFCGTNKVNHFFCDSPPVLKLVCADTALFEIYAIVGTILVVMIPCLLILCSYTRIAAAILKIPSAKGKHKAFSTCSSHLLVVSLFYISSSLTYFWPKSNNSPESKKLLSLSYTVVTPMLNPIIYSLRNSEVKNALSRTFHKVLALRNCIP
Summary of the method: as §1

[4] = biological target: T4, OR10A6 (Homo sapiens) (UniProt Q8NH74)
T4 sequence (whole entry): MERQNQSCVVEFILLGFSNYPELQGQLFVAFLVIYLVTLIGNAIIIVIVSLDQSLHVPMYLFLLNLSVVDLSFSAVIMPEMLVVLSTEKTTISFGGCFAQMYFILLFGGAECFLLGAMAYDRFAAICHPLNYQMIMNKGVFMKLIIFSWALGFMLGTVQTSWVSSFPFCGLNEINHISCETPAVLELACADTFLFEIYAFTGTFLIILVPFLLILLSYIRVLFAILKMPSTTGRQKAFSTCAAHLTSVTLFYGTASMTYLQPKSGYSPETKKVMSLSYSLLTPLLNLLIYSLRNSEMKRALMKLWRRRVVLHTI
Summary of the method: as §1

[5] = biological target: T5, OR10A7 (Homo sapiens) (UniProt Q8NGE5)
T5 sequence (whole entry): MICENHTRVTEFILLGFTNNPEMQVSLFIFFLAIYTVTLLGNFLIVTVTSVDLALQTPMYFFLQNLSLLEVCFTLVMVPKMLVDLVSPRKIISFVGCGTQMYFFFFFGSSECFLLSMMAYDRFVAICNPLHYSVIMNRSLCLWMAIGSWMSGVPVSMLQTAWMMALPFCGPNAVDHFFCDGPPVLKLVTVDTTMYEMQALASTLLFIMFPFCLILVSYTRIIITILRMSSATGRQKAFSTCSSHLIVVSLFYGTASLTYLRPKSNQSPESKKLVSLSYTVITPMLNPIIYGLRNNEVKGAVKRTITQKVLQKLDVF
Summary of the method: as §1

[6] = biological target: T6, OR10AD1 (Homo sapiens) (UniProt Q8NGE0)
T6 sequence (whole entry): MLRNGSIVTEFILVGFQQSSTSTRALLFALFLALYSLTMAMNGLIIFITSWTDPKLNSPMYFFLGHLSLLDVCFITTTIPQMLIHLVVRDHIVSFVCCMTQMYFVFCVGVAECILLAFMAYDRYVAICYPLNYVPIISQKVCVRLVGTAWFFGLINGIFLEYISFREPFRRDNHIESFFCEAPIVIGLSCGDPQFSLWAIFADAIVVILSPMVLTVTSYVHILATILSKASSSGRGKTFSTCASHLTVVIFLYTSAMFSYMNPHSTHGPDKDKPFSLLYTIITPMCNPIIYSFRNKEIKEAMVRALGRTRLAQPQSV
Summary of the method: as §1

[7] = biological target: T7, OR10AG1 (Homo sapiens) (UniProt Q8NH19)
T7 sequence (whole entry): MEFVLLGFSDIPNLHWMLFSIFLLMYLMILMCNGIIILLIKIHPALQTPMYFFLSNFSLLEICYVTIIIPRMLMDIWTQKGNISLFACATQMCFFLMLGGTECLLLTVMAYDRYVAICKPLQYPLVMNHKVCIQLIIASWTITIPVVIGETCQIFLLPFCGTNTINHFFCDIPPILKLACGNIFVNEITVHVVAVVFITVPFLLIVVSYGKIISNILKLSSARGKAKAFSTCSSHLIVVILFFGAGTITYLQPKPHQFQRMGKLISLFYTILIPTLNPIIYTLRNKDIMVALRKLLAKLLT
Summary of the method: as §1

[8] = biological target: T8, OR10C1 (Homo sapiens) (UniProt Q96KK4)
T8 sequence (whole entry): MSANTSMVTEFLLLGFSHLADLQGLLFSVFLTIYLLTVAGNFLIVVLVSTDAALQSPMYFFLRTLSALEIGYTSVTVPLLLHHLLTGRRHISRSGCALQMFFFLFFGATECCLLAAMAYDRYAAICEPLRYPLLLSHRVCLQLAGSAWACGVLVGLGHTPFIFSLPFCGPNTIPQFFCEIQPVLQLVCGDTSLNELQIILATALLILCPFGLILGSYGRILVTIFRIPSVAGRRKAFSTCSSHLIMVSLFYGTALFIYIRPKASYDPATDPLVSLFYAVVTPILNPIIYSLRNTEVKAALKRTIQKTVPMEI
Summary of the method: as §1

[9] = biological target: T9, OR10D3 (Homo sapiens) (UniProt Q8NH80)
T9 sequence (whole entry): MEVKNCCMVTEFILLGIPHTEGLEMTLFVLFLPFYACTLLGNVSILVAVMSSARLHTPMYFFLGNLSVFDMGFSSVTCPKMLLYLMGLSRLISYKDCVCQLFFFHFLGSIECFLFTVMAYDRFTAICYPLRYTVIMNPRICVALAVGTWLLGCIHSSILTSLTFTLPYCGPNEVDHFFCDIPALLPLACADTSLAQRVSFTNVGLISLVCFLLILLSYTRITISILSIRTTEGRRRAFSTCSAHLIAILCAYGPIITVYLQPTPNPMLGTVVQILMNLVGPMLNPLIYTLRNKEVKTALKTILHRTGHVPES
Summary of the method: as §1

Measured: odorant receptor agonist call;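 also: active if original authors judged signal statistically different from baseline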

CCCCCCC=CCCC=O
inactive: all assays above
